In ChEMBL document CHEMBL4052826, “Design and Synthesis of Novel Reactive Oxygen Species Inducers for the Treatment of Pancreatic Ductal Adenocarcinoma” (J Med Chem, 2018) one finds Activity data, which are given here for one compound.

The structures appear in SMILES notation. Calls of active or inactive are those of the source. The rule behind the calls is not given here.

For data set [1], the system named is MIA PaCa-2. Kind of data set: Induction of unfolded protein response in human MIAPaCa2 cells assessed as upregulation of CHOP expression at 2 uM by Western blot analysis. The class given is functional, cell-based. Conditions: TDE = time-dependent effect. A digest of the protocol:
(§1)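 Immunoblotting. Cells (4×10^5) in 60 mm dishes were treated, lysed 30 min at 4°C and quantified by BCA. 40 μg protein was run on SDS-PAGE and transferred to PVDF. Primary antibodies (1:1000) incubated overnight at 4°C, then Dylight 800 secondary, with fluorescent scanning. Bands were normalized to GAPDH or actin loading controls. Mean ± SD, three independent experiments, Student's t-test.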
For orientation: In western blotting, separated proteins are transferred to a membrane and probed.

Data set [2] concerns MIA PaCa-2. Kind of data set: Downregulation of Sp1 gene expression in human MIAPaCa2 cells at IC50 to 5 times IC50 after 4 hrs by Bru-seq analysis. The format is functional, cell-based.
Data set [3] relates to MIA PaCa-2. As to the kind of experiment: Antitumor activity against human MIAPaCa2 cells xenografted in NOD/SCID mouse assessed as tumor volume at 5 mg/kg, ip administered 5 times a week co-administered with gemcitabine at 15 mg/kg administered once a week for 48 days (reference value: 1503 +/- 189 mm'3). The class given is functional. A digest of the protocol:
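MIA PaCa-2 subcutaneous xenografts in NOD/SCID mice, randomized at 75 mm3. Test agent was given at 5 mg/kg five times a week. Gemcitabine was given at 15 mg/kg either once weekly for 48 days or twice weekly for 15 days. Groups were n=3–4. Tumor volume was measured by caliper, given as mean ± SEM, and compared by unpaired t test.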
(A xenograft is tissue or cells of one species grown in another, often human tumour cells in immunodeficient mice.)

Data set [4] concerns Mus musculus. As to the kind of experiment: Toxicity in NOD/SCID mouse xenografted with human MIAPaCa2 cells assessed as body weight loss at 5 mg/kg, ip administered 5 times a week until day 44 followed by dose escalation up to 20 mg/kg until day 67. The class given is organism-based. To be noted: in vivo. The gist of the method: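 After a 44-day course (ip, five days on/two off, in 5% DMSO/60% propylene glycol/35% saline), two mice per group stayed on study and dose was gradually raised from 5 to 20 mg/kg until day 67 in MIA PaCa-2 flank xenografts in NOD/SCID mice. Body weight monitored; mean ± SEM.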

Data set [5] concerns MIA PaCa-2. Kind of data set: Antitumor activity against human MIAPaCa2 cells xenografted in NOD/SCID mouse assessed as tumor volume at 5 mg/kg, ip administered 5 times a week until day 44 (reference value: 1291 +/- 168 mm'3). The class given is functional.
The test system of data set [6] is MIA PaCa-2. Kind of data set: Antitumor activity against human MIAPaCa2 cells xenografted in NOD/SCID mouse assessed as delay of tumor growth at 5 mg/kg, ip administered 5 times a week until day 44 followed by dose escalation up to 20 mg/kg until day 67. The class given is functional, organism-based. The gist of the method: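 Subcutaneous MIA PaCa-2 flank xenografts in NOD/SCID mice, randomized at 65 mm3. Dosing was 5 mg/kg ip in 5% DMSO/60% propylene glycol/35% saline, five days on and two off, to day 44. Two mice per group then continued with the dose gradually raised to 20 mg/kg until day 67. Tumor volume was taken by caliper and body weight monitored.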

Data set [7] has as its system MIA PaCa-2. As to the kind of experiment: Downregulation of COX-3 expression in human MIAPaCa2 cells at 2 uM after 4 to 24 hrs by Western blot method. The class given is functional, cell-based. The gist of the method:
as §1

The subject of data set [8] is Mus musculus. Kind of data set: Induction of reactive oxygen species generation in tumor of NOD/SCID mouse xenografted with MIAPaCa2 cells assessed as upregulation of NQO1 expression at 5 mg/kg, ip administered 5 times a week until day 44 by Western blot method. The format is functional, organism-based.

For `O=C1C(Nc2ccc(-c3ccccc3)cc2)=CC(=O)c2ncncc21`, the Activity result was “Tde” in data set [1], 163 mm3 in data set [3], “Non-Toxic” in data set [4] and 308 mm3 in data set [5]. For the same compound, the outcome in data set [2] was inactive. Further, the result in data set [6], in data set [7] and in data set [8] was Active.
